# SR-BI HDL uptake = blocks mouse SR-BI lipid uptake from DiI-HDL. Q61009. ldlA[mSR-BI] CHO cells, DiI-HDL uptake fluorescence, 3 h. inhibition, % at 12.5 µM. actives 0.96% (n = 320,000);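 active = mean replicate inhibition of at least 70% and a set share of replicates each scoring 70 or more; inconclusive = meets just one of the two criteria; inactive = fails both criteria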;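 note: 0% = median of neutral control wells and 100% = median of positive control wells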
# SR-BI uptake up = SR-BI HDL lipid transfer activation; actives 0.096% (n = 320,000); CHO ldlA[mSR-BI] cells, DiI-HDL uptake fluorescence, 3 h; 100 = double the neutral-control signal; activation, % at 12.5 µM;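 active = mean replicate activation of at least 60% and every replicate at or above 60%; inconclusive = mean or all-replicate condition met, but not both; inactive = mean below 60% and not all replicates reaching 60%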;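 note: 0% = median plate neutral-control signal and 100% = twice that signal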
#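 material = CHO ldlA[mSR-BI] cells | medium = Ham's F12 with 0.5% BSA, HEPES 25 mM, pH 7.4 | reagent = fluorescent DiI-HDL, 10 µg/mL final | compound dosing = single-point compound dose | incubation = 3 h, 37 °C | measured by = bottom-read fluorescence, 550/595 nm | measure = HDL uptake via cellular fluorescence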
# dFosB act = mouse delta FosB homodimer activation | P13346 | purified delta FosB, TAMRA-CDK5 oligo fluorescence polarization; percent of positive-control signal above neutral wells | activation, % at 25 µM | actives 0.99% (n = 340,000) | AID 493131;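 active = mean activation above about 17%, with every replicate also reaching it, limit read from the data, passing the limit was not always enough; inconclusive = only one of the two conditions met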
# CDK5 p35 inh = CDK5/p35 (human) kinase inhibition. Q00535+Q15078. Recombinant CDK5/p35, ADP-Glo luminescence, 60 min. inhibition, % at 10 µM. actives 0.01% (n = 330,000). AID 488839;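 active = highest replicate inhibition of at least 50% and at least 75% of replicates reaching 50%; inconclusive = only one of the two criteria met; inactive = both criteria failed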;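 note: plate controls were DMSO neutral control for no effect and GW8510 at 10 µM for full effect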
# PKA-R1A activ = activators of PKA-R1A complex; P00514+P68181; PKA-R1A dissociation, Cy5-IP20 fluorescence polarization; scaled: DMSO 0%, 113 µM cGMP 100%; activation, % at 11.4 µM; actives 0.083% (n = 340,000);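 active = percent activation above the mean of all tested compounds plus 3 SD, cut at about 19% in these data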;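 note: higher means more PKAc released from R1A so a rise in polarization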
# PKA-R2B activ = activates the human PKA-R2B holoenzyme complex | PKA-R2B holoenzyme dissociation, Cy5-IP20 fluorescence polarization; R2B truncated from residue 108, S112A mutant; 0% DMSO only, 100% 113 µM cGMP | activation, % at 11.4 µM | actives 0.079% (n = 340,000) | AID 504700;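 active = activation above a cutoff set at the mean over all compounds plus 3 SD, cut at about 18% in these data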;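 note: higher means more holoenzyme dissociation and a rise in polarization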
# Target sequence (P31323 whole entry, looked up, other chains not shown, the tested form may be a part): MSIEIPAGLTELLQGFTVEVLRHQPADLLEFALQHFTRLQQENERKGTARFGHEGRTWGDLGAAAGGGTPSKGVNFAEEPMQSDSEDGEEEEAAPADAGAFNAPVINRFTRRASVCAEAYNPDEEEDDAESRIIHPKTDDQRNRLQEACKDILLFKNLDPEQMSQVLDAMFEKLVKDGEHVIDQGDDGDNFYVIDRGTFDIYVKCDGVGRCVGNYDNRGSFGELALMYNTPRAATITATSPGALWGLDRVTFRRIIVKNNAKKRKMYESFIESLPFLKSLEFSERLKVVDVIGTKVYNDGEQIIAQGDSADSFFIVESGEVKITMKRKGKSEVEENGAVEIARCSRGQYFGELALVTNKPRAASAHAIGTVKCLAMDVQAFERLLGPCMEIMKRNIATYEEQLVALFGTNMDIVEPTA
# DiI quench = counter-screen for SR-BI lipid transfer inhibitors: DiI fluorescence quenchers. shares compounds with SR-BI HDL uptake. cell-free DiI-HDL fluorescence quenching, 30 min. AC50, µM (highest dose often 35 µM), for inactives: top-dose activity change, negative = quenching. actives 20% (n = 470). AID 540326;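 active = quenching, a falling signal, with AC50 below a set limit tied to the top valid dose, actives reach about 32 µM in these data; inconclusive = no clear call, values can overlap the other calls; inactive = rising signal, and the rest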
# Starred values were filed as active, the others as inactive; ? = inconclusive; nt = not tested or not shown. This is a sample that favours compounds with a hit; in the whole collection about 2.1% have one here.
SMILES,SR-BI HDL uptake,SR-BI uptake up,dFosB act,CDK5 p35 inh,PKA-R1A activ,PKA-R2B activ,DiI quench
Cc1cccc(OCC(=O)Nc2nc3ccc([N+](=O)[O-])cc3s2)c1C,-27.0,27.0,-4.6,0.8,0.7,-5.6,nt
c1ccc(COn2c(-c3ccccc3)nc3c2CCc2nonc2-3)cc1,?,-70.5,9.0,0.4,-5.3,0.8,0.8%
O=C(Nc1ccccc1F)c1ccc2c(c1)CCN2S(=O)(=O)c1ccccc1,52.6,-52.6,-0.2,1.5,-5.1,-15.4,-0.6%
Cc1ccc(C(=O)N2CCOCC2)cc1[N+](=O)[O-],-0.2,0.2,2.2,1.8,-0.1,7.5,nt
COc1ccc(C(=O)N2CCN(c3ccc([N+](=O)[O-])c(NCCc4ccc(OC)c(OC)c4)c3)CC2)cc1,?,-74.5,-4.6,-0.6,-0.7,0.9,3.0%
Cc1cc(CN(C)C(=O)C2CCC(=O)N(CCc3cccc(F)c3)C2)on1 (configuration not stated),-12.5,12.5,-1.0,1.0,-4.5,3.1,-5.7%
Cc1ccccc1NC(=O)NCC1CCN(c2ccc(S(=O)(=O)N3CCOCC3)cc2)CC1,82.0*,-82.0,6.5,0.2,7.9,-17.1,-2.2%
CN(C(=O)COC(=O)c1c[nH]c(=O)[nH]c1=O)C1CCCCC1,78.8*,-78.8,-7.8,0.4,-0.4,-1.3,-1.3%
CC(C)n1c(N2CCN(S(=O)(=O)c3cccc([N+](=O)[O-])c3)CC2)nc2ccccc21,36.9,-36.9,-5.1,1.8,-8.6,0.5,nt
Clc1ccc(Cn2nnc(-c3ccc(N4CCOCC4)cc3)n2)cc1,83.5*,-83.5,0.4,0.0,-4.7,-7.9,-5.7%
Cc1ccc(NC(=O)CSc2nnc([C@H](C)NC(=O)OC(C)(C)C)o2)c(C)c1,73.0*,-73.0,-7.2,0.2,nt,nt,0.2%
CC(C)c1ccc(NC(=O)c2sccc2-n2cccc2)cc1,100.8*,-100.8,0.4,-0.1,-6.8,-0.8,2.3%
CCN(CC)C(=O)c1cccc(NC(=O)C2CCN(C(=O)c3cccs3)CC2)c1,-5.8,5.8,-11.4,2.2,-0.4,3.5,nt
O=C(Nc1cccc(S(=O)(=O)N2CCOCC2)c1)C1CCN(S(=O)(=O)c2ccccc2)CC1,?,-76.1,-8.2,-0.1,5.4,-7.1,6.0%
COc1ccc(C2c3sc(=O)[nH]c3SC3C4CCC(C4)C23)cc1OC (configuration not stated),?,-71.6,-8.1,0.0,-5.2,-21.9,-9.4%
Cc1ccc(F)cc1NC(=O)C1C2CCC(O2)C1C(=O)O (configuration not stated),-23.5,23.5,-12.0,1.2,9.3,5.1,-3.5%
C[C@@H]1O[C@@H](OCCC(=O)O)[C@H](O)C[C@H]1O,-23.7,23.7,-5.9,-0.8,-0.7,4.2,nt
Cc1cc(S(=O)(=O)NCCCN2CCOCC2)c(C)cc1Cl,-20.9,20.9,-0.2,-1.1,-6.6,3.6,nt
CCCOC(=O)c1c(NC(=O)/C=C/c2cnn(C)c2C)sc(C(=O)OC)c1C,55.1,-55.1,-12.7,0.5,-3.6,5.4,nt
O=C(CN1CCN(c2ncc(C(F)(F)F)cc2Cl)CC1)NCCNc1ncc(C(F)(F)F)cc1Cl,75.4*,-75.4,-4.4,1.9,4.3,3.8,-0.6%
O=C(Sc1n[nH]c(=O)[nH]c1=O)c1ccccc1,-153.7,?,-1.8,1.8,6.8,11.1,nt
O=C(c1ccc(-n2nc(C(F)(F)F)c3c2CCCC3)cc1)N1CCOCC1,79.3*,-79.3,-5.8,0.1,-10.8,-4.5,-0.9%
COc1ccc(-c2csc(NC(C)=O)n2)cc1OC,4.0,-4.0,6.4,0.8,-9.0,-5.6,nt
CCc1nc(N2CCN(C(=S)NCCCOC)CC2)c2c3c(sc2n1)CCCC3,88.1*,-88.1,-8.2,-4.3,-9.8,1.1,0.4%
COc1ccc(/C=C/C(=O)Oc2ccc(/C=N\NC(=O)c3ccc(F)cc3)cc2)cc1,-6.3,6.3,0.1,-0.9,-12.3,-2.7,nt
SMILES,SR-BI HDL uptake,SR-BI uptake up,dFosB act,CDK5 p35 inh,PKA-R1A activ,PKA-R2B activ,DiI quench
O=C(CSCc1cccc(Br)c1)N=Nc1c(O)[nH]c2ccccc12,-34.2,34.2,-3.1,-3.7,-5.1,-4.6,nt
CCCNC(=O)c1c(NC(=O)C2COc3ccccc3O2)sc2c1CCCC2 (configuration not stated),11.8,-11.8,-3.8,-1.1,4.1,-9.5,nt
Cc1cccc(-c2ccc3c(c2)C2CC3CCN2C(=O)OCc2ccccc2)c1 (configuration not stated),84.7*,-84.7,-6.0,-2.1,-3.6,-6.9,-1.6%
Cc1ccc(S(=O)(=O)c2cnc(-c3ccccc3)nc2N2CCCCC2)cc1,57.4,-57.4,-11.0,-0.7,-2.6,-1.8,nt
Cc1ccc(-c2sc(-c3ccccc3)nc2CC(=O)Nc2ccccc2F)cc1,77.3*,-77.4,-1.6,-1.1,-3.0,6.6,4.7%
Cc1c(C(=O)Nc2ccc(Cl)cc2)c2ccccn2c1CCc1ccncc1,96.6*,-96.6,-8.5,-0.7,-0.9,4.4,31.5µM*
N#CCCN(C(=O)COC(=O)CCc1c[nH]c2ccccc12)c1ccc(F)cc1,-15.8,15.8,0.3,-0.7,3.8,-15.7,-12.7%
CCOC(=O)C1=C(CNCCOc2ccc(OC)cc2)NC(=O)NC1c1ccc2c(c1)OCO2 (configuration not stated),?,-71.9,-11.7,-1.4,-6.9,-1.4,-3.9%
COc1cc(C)c(NC(=O)Cc2ccsc2)cc1OC,-9.5,9.5,-2.0,-0.7,-3.0,-11.5,nt
CCOc1ccc(N(C(C)C(=O)Nc2cccnc2)S(C)(=O)=O)cc1 (configuration not stated),6.3,-6.3,-2.7,1.2,1.8,-8.9,nt
CCOCCCNC(=O)CSc1nnc(-c2ccc(S(=O)(=O)N3CCCC3)cc2)n1C,-9.5,9.5,-6.1,1.9,5.1,-0.4,nt
Cc1onc(-c2ccccc2)c1C(=O)N/N=C/c1c(F)cccc1Cl,-1.6,1.6,-1.2,-1.4,-4.5,-3.9,nt
Cc1ccc(CSCC(=O)Nc2ccccc2F)cc1,nt,nt,-2.4,-0.3,-0.2,6.0,nt

# Compound activity (PubChem)
